A value given as a limit tells only on which side of the number the result lay.

This is an account of results in BindingDB's records for doi:10.1021/jm701107h (The Ohio State University, 2008).

For this test, the target named is T1, Aromatase (Homo sapiens, UniProt P11511).
T1 sequence (P11511 whole entry): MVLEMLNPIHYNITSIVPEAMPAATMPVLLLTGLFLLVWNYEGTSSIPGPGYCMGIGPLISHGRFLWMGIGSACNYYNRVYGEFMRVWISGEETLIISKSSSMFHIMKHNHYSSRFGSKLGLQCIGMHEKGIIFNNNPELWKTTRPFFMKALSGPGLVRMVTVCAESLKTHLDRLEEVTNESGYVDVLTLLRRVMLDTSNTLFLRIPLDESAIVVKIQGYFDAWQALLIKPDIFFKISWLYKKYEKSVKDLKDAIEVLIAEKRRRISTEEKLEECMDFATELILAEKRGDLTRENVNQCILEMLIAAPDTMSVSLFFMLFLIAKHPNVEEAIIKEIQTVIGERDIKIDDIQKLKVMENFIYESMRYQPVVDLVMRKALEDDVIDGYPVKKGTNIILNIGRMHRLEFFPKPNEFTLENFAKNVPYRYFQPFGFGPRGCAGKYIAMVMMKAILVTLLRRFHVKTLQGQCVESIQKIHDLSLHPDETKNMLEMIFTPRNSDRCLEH
The test can be described thus: Inhibition of aromatase in human SKBR3 cells by tritiated water release assay. An outline of the steps: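 Subconfluent SK-BR-3 cells were switched to defined DMEM/F12 (human albumin, transferrin, insulin) and treated 24 h at five concentrations in triplicate (0.1% DMSO vehicle). They were then incubated 3 h with 100 nM [1β-3H]-androstenedione. TCA-precipitated medium was chloroform-extracted and charcoal-treated, and 3H2O counted as pmol/h/10^6 cells, normalized by DNA assay. IC50 was taken from sigmoidal dose–response fits.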

For orientation: IC50 means the point on the concentration scale where inhibition reaches its midpoint. `COc1cc([N+](=O)[O-])ccc1NS(C)(=O)=O` [N-(2-methoxy-4-nitrophenyl)methanesulfonamide] gave an IC50 of more than 25 µM.
The molecule `COc1cc([N+](=O)[O-])ccc1N(C)S(C)(=O)=O` [N-methyl-N-(2-methoxy-4-nitrophenyl)methanesulfonamide] came in with an IC50 of more than 25 µM.
